Results from the EternaBench riboswitch data.

Test system: MS2 coat protein
Test: apparent Kd, MS2 coat protein; higher = weaker binding; RNA-MaP array
Procedure, shortened: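 Incubations were done at room temperature with fluorescently labeled MS2 coat protein at 1.5 nM to 3 μM and designed RNAs transcribed on an Illumina sequencing chip from sequenced DNA templates, with or without input ligand. Apparent Kd is the median of binding curves fitted for each cluster. Designs with fewer than 10 measured clusters were excluded.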

[1] = designed as: ON switch for flavin mononucleotide, no ligand
[2] = ligand present: flavin mononucleotide, designed as: ON switch for flavin mononucleotide
[3] = designed as: OFF switch for flavin mononucleotide, no ligand
[4] = ligand present: flavin mononucleotide, designed as: OFF switch for flavin mononucleotide
[5] = designed as: OFF switch for theophylline, no ligand
[6] = ligand present: theophylline, designed as: OFF switch for theophylline
[7] = designed as: OFF switch for tryptophan, no ligand
[8] = ligand present: tryptophan, designed as: OFF switch for tryptophan

Sequence | apparent Kd [1] | apparent Kd [2] | apparent Kd [3] | apparent Kd [4] | further results
AACAAAUGGGAAGGAUAUCGUUACAUGAGGAUCACCCAUGUCUACCUUGGGAGCGGUAGCUAUGUCGAGAAGGUCCAUGCGCGA | 394 nM | 84.1 nM | – | – | –
UUUAUACAUGAGGAUCACCCAUGUGAGGAUAUAAAGGCGGACACUGCUGUCGAUCGCUUUAGAAGGCACUGGAU | – | – | 15.8 nM | 20 nM | –
AGCGUGUAAGGAUAUUGAUCUCCACUUCUGUAGGUCGGUGACAAGAAGGUACAUGAGGAUCACCCAUGUCCAUG | – | – | 19.8 nM | 21.7 nM | –
UCCUAGCGACAGAAGGUAGGCAAGAGACGCCCUCAACGACAUGAGGAUCACCCAUGUGGGACCACUAAGGAUAUGUAUGCCGAC | – | – | 84.6 nM | 66.5 nM | –
AUAAACCUAACAUGAGGAUCACCCAUGUCCUCCGUCGGUCGAAGAAGGAGUAAUGCUUAUUUUUACUAGGAUAUUCGUAAUCAC | – | – | 90.2 nM | 216 nM | –
CCCAUUGAGGAGGAUAUACUAUUGGAGACUCUCGUAGAAGGCCUGACAUGAGGAUCACCCAUGUACGUGAUAUC | – | – | 121 nM | 76.7 nM | –
AGAUCGCUGACCGCGGGAGAUGCGCAGGAUACCAGCCUAAUGUCCGGCCCUUGGCAGCCUGUAACAUGAGGAUCACCCAUGUGAA | – | – | – | – | apparent Kd [5]: 17.1 nM; apparent Kd [6]: 31 nM
CAGGCAUGUAUAGGAUAUUGGGCUGGACGCGUUGUCGGUCGUUCCAACAUGAGGAUCACCCAUGUCAAGAAGGAUAUGCAUUCG | 38.8 nM | 27.3 nM | – | – | –
GCUAGUAGAGAGAAGGAGCUUGAAUAUUUAGCGCUAGGAUAUCUUCGGUAGCCGUAGAGCAUACAUGAGGAUCACCCAUGUCCG | 52.7 nM | 27.8 nM | – | – | –
AUACCUAGUGAAGGAUAUCCAAAUAACUAUAGAGGAGAAGGACACAUUCUAACAUGAGGAUCACCCAUGUCCCGCCGUCUUACC | 14.4 nM | 11.9 nM | – | – | –
UUAUGUGACGAGGAUAUGAAAAGGAGUGGUGAAUCAGAAGGCGUAACAUGAGGAUCACCCAUGUCAGUGGGCCU | – | – | 49.6 nM | 71.3 nM | –
UUCACGGGCACGGCCGCCACUAACCAACAUGAGGAUCACCCAUGUGUAUUGGACGACCUCUUUGCUAGGACCGGGUGUAUGGUUC | – | – | – | – | apparent Kd [7]: 24.8 nM; apparent Kd [8]: 30.5 nM
GCAAAAGCGCUCUAGAGACAUGAGGAUCACCCAUGUGUGGGUAGAAGGUCCUACGUACCAUUAAGGAAGGAUAUACACAUAUAU | 1090 nM | 540 nM | – | – | –
CGCUACAUAGCGGCCGCCACUGUCAUGGCUACGAUAGGUCACUCGUACAUGAGGAUCACCCAUGUCAGGACCGGGCUAUCCUCGC | – | – | – | – | apparent Kd [7]: 92.9 nM; apparent Kd [8]: 203 nM
AAAUGGAUCGAAGGAUAUCCCCAGACAUGAGGAUCACCCAUGUGAGGGUACAGUUAUUGUUAUCAGGAGAAGGUCGCAUUCAAA | – | – | 10.3 nM | 9.5 nM | –
AGGCUAUGUGAGAAGGCCGAAUGCCUAUAGUGCGGAGGAUAUCAAUCAACAUGAGGAUCACCCAUGUAGCAAAUCGUAGUUCUC | 84.3 nM | 60.1 nM | – | – | –
CCAGCGAGUUAGACCUUACAUGAGGAUCACCCAUGUUGGCGUAGAAGGACGCUCAUAAGCACUGCGUAGGAUAUACUCACCAAU | – | – | 7.99 nM | 10.4 nM | –
GAAGAGAGGAUACCGUUUGUAUACAACGAUACCAGUGGUAUGUAUCACCCUUGGCAGCGUGAGACAUGAGGAUCACCCAUGUGGC | – | – | – | – | apparent Kd [5]: 21.2 nM; apparent Kd [6]: 21.6 nM
ACAAUAAAUCAAGGAUAUGAACGAAGCAAGUGAUCAGAAGGUGAAAUAAACCCAUAAACUCCAACAUGAGGAUCACCCAUGUGA | 54 nM | 35.5 nM | – | – | –
GUACAGGAGGAAGGAUAUAAUGCACAUGAGGAUCACCCAUGUAAGAGGAAAUCACCAUAACUGAUUUAGAAGGACCAGCAAAAC | – | – | 12 nM | 11.3 nM | –
